≈ marks a conversion by molar mass, not a printed value.
Tests used:
Format in all cases: functional
[1] = test system: Mycobacterium avium complex sp.; experiment: Antimycobacterial activity against Mycobacterium avium complex N018 infected C57BL/6J mouse assessed as liver bacterial count at 200 mg/kg/day dosed through gavage route administered for 28 days post bacterial challenge measured 2 days after last dose
How it was run: (§1)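 Mice given 1.0 × 10^7 to 3.0 × 10^7 CFU in 100 μl via tail vein; daily gavage dosing began day 21 for 28 days; distilled-water controls. Sacrifice 48 h after last dose. Organ portions homogenized in 1 ml saline, diluted in 7H9, plated on 7H10; log10 CFU/organ, mean ± SEM, 5 mice/group. Experiment run twice; ANOVA with Fisher's PLSD.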

[2] = test system: Mycobacterium avium complex sp.; experiment: Antimycobacterial activity against Mycobacterium avium complex N018 infected C57BL/6J mouse assessed as lung bacterial count at 200 mg/kg/day dosed through gavage route administered for 28 days post bacterial challenge measured 2 days after last dose; how it was run: as §1
[3] = test system: Mycobacterium avium complex sp.; experiment: Antimycobacterial activity against Mycobacterium avium complex N018 infected C57BL/6J mouse assessed as spleen bacterial count at 200 mg/kg/day dosed through gavage route administered for 28 days post bacterial challenge measured 2 days after last dose; how it was run: as §1
Mycobacterium avium [4] = experiment: Antimycobacterial activity against Mycobacterium avium JATA51-01 after 14 days by broth microdilution method; conditions: JATA51-01, 336 h
How it was run: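 Broth microdilution in 7H9 (10% OADC, 0.05% Tween 80, 0.2% glycerol); twofold drug dilutions, final 0.125–128 μg/ml; inoculum 1.0 × 10^5 CFU/well from 7-day 37°C subculture of 21-day 7H10 colonies; 14 days at 37°C; MIC = lowest concentration with complete growth inhibition; triplicate.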

[5] = test system: Mycobacterium intracellulare; experiment: Antimycobacterial activity against Mycobacterium intracellular JATA52-01 after 14 days by broth microdilution method; conditions: JATA52-01, 336 h
How it was run: (§2)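 Broth microdilution in Middlebrook 7H9 (OADC, Tween 80, glycerol); twofold dilutions giving final 0.125–128 μg/ml; inoculum 1.0 × 10^5 CFU/well; 14 days at 37°C. MIC = lowest concentration completely inhibiting growth. Triplicate tests. Inocula from 7H10 agar colonies (21 days) subcultured in 7H9 for 7 days at 37°C, stored at −80°C.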

[6] = test system: Mycobacterium avium complex sp.; experiment: Antimycobacterial activity against Mycobacterium avium complex N016 after 14 days by broth microdilution method; conditions: N016, 336 h; how it was run: as §2
[7] = test system: Mycobacterium avium complex sp.; experiment: Antimycobacterial activity against Mycobacterium avium complex N018 after 14 days by broth microdilution method; conditions: N018, 336 h; how it was run: as §2
[8] = test system: Mycobacterium avium complex sp.; experiment: Antimycobacterial activity against Mycobacterium avium complex N084 after 14 days by broth microdilution method; conditions: N084, 336 h; how it was run: as §2
[9] = test system: Mycobacterium avium complex sp.; experiment: Antimycobacterial activity against Mycobacterium avium complex after 14 days by broth microdilution method; conditions: 336 h; how it was run: as §2
Mycobacterium avium [10] = experiment: Antimycobacterial activity against Mycobacterium avium JATA51-01 infected C57BL/6J mouse assessed as lung bacterial count at 200 mg/kg/day dosed through gavage route administered for 28 days post bacterial challenge measured 2 days after last dose
How it was run: (§3)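 Mice infected via tail vein with 1.0 × 10^7 to 3.0 × 10^7 CFU in 100 μl saline; daily oral gavage started day 21, for 28 days; distilled-water controls; sacrificed 48 h after last dose; lungs, liver, spleen homogenized in saline, serially diluted in 7H9, plated on 7H10 agar; log10 CFU/organ, mean ± SEM, 5 mice/group; ANOVA with Fisher's PLSD; experiment done twice.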

Mycobacterium avium [11] = experiment: Antimycobacterial activity against Mycobacterium avium JATA51-01 infected C57BL/6J mouse assessed as liver bacterial count at 200 mg/kg/day dosed through gavage route administered for 28 days post bacterial challenge measured 2 days after last dose; how it was run: as §3
Mycobacterium avium [12] = experiment: Antimycobacterial activity against Mycobacterium avium JATA51-01 infected C57BL/6J mouse assessed as spleen bacterial count at 200 mg/kg/day dosed through gavage route administered for 28 days post bacterial challenge measured 2 days after last dose; how it was run: as §3
[13] = test system: Mycobacterium intracellulare; experiment: Antimycobacterial activity against Mycobacterium intracellular JATA52-01 infected C57BL/6J mouse assessed as lung bacterial count at 200 mg/kg/day dosed through gavage route administered for 28 days post bacterial challenge measured 2 days after last dose; how it was run: as §1
[14] = test system: Mycobacterium intracellulare; experiment: Antimycobacterial activity against Mycobacterium intracellular JATA52-01 infected C57BL/6J mouse assessed as liver bacterial count at 200 mg/kg/day dosed through gavage route administered for 28 days post bacterial challenge measured 2 days after last dose; how it was run: as §1
[15] = test system: Mycobacterium intracellulare; experiment: Antimycobacterial activity against Mycobacterium intracellular JATA52-01 infected C57BL/6J mouse assessed as spleen bacterial count at 200 mg/kg/day dosed through gavage route administered for 28 days post bacterial challenge measured 2 days after last dose; how it was run: as §1
[16] = test system: Mycobacterium avium complex sp.; experiment: Antimycobacterial activity against Mycobacterium avium complex N016 infected C57BL/6J mouse assessed as lung bacterial count at 200 mg/kg/day dosed through gavage route administered for 28 days post bacterial challenge measured 2 days after last dose; how it was run: as §1
[17] = test system: Mycobacterium avium complex sp.; experiment: Antimycobacterial activity against Mycobacterium avium complex N016 infected C57BL/6J mouse assessed as liver bacterial count at 200 mg/kg/day dosed through gavage route administered for 28 days post bacterial challenge measured 2 days after last dose; how it was run: as §1
[18] = test system: Mycobacterium avium complex sp.; experiment: Antimycobacterial activity against Mycobacterium avium complex N016 infected C57BL/6J mouse assessed as spleen bacterial count at 200 mg/kg/day dosed through gavage route administered for 28 days post bacterial challenge measured 2 days after last dose; how it was run: as §1
[19] = test system: Mycobacterium avium complex sp.; experiment: Antimycobacterial activity against Mycobacterium avium complex N084 infected C57BL/6J mouse assessed as lung bacterial count at 200 mg/kg/day dosed through gavage route administered for 28 days post bacterial challenge measured 2 days after last dose; how it was run: as §1
[20] = test system: Mycobacterium avium complex sp.; experiment: Antimycobacterial activity against Mycobacterium avium complex N084 infected C57BL/6J mouse assessed as liver bacterial count at 200 mg/kg/day dosed through gavage route administered for 28 days post bacterial challenge measured 2 days after last dose; how it was run: as §1
[21] = test system: Mycobacterium avium complex sp.; experiment: Antimycobacterial activity against Mycobacterium avium complex N084 infected C57BL/6J mouse assessed as spleen bacterial count at 200 mg/kg/day dosed through gavage route administered for 28 days post bacterial challenge measured 2 days after last dose; how it was run: as §1
[22] = test system: Mycobacterium avium complex sp.; experiment: Antimycobacterial activity against Mycobacterium avium complex N018 infected C57BL/6J mouse assessed as spleen bacterial count at 100 mg/kg/day dosed through gavage route administered for 28 days post bacterial challenge measured 2 days after last dose; how it was run: as §1
[23] = test system: Mycobacterium avium complex sp.; experiment: Antimycobacterial activity against Mycobacterium avium complex N084 infected C57BL/6J mouse assessed as lung bacterial count at 100 mg/kg/day dosed through gavage route administered for 28 days post bacterial challenge measured 2 days after last dose; how it was run: as §1
Mycobacterium avium [24] = experiment: Antimycobacterial activity against Mycobacterium avium JATA51-01 infected C57BL/6J mouse assessed as lung bacterial count at 100 mg/kg/day dosed through gavage route administered for 28 days post bacterial challenge measured 2 days after last dose; how it was run: as §3
Mycobacterium avium [25] = experiment: Antimycobacterial activity against Mycobacterium avium JATA51-01 infected C57BL/6J mouse assessed as liver bacterial count at 100 mg/kg/day dosed through gavage route administered for 28 days post bacterial challenge measured 2 days after last dose; how it was run: as §3
Mycobacterium avium [26] = experiment: Antimycobacterial activity against Mycobacterium avium JATA51-01 infected C57BL/6J mouse assessed as spleen bacterial count at 100 mg/kg/day dosed through gavage route administered for 28 days post bacterial challenge measured 2 days after last dose; how it was run: as §3
[27] = test system: Mycobacterium intracellulare; experiment: Antimycobacterial activity against Mycobacterium intracellular JATA52-01 infected C57BL/6J mouse assessed as lung bacterial count at 100 mg/kg/day dosed through gavage route administered for 28 days post bacterial challenge measured 2 days after last dose; how it was run: as §1
[28] = test system: Mycobacterium intracellulare; experiment: Antimycobacterial activity against Mycobacterium intracellular JATA52-01 infected C57BL/6J mouse assessed as liver bacterial count at 100 mg/kg/day dosed through gavage route administered for 28 days post bacterial challenge measured 2 days after last dose; how it was run: as §1
[29] = test system: Mycobacterium intracellulare; experiment: Antimycobacterial activity against Mycobacterium intracellular JATA52-01 infected C57BL/6J mouse assessed as spleen bacterial count at 100 mg/kg/day dosed through gavage route administered for 28 days post bacterial challenge measured 2 days after last dose; how it was run: as §1
[30] = test system: Mycobacterium avium complex sp.; experiment: Antimycobacterial activity against Mycobacterium avium complex N016 infected C57BL/6J mouse assessed as lung bacterial count at 100 mg/kg/day dosed through gavage route administered for 28 days post bacterial challenge measured 2 days after last dose; how it was run: as §1
[31] = test system: Mycobacterium avium complex sp.; experiment: Antimycobacterial activity against Mycobacterium avium complex N016 infected C57BL/6J mouse assessed as liver bacterial count at 100 mg/kg/day dosed through gavage route administered for 28 days post bacterial challenge measured 2 days after last dose; how it was run: as §1
[32] = test system: Mycobacterium avium complex sp.; experiment: Antimycobacterial activity against Mycobacterium avium complex N016 infected C57BL/6J mouse assessed as spleen bacterial count at 100 mg/kg/day dosed through gavage route administered for 28 days post bacterial challenge measured 2 days after last dose; how it was run: as §1
[33] = test system: Mycobacterium avium complex sp.; experiment: Antimycobacterial activity against Mycobacterium avium complex N018 infected C57BL/6J mouse assessed as lung bacterial count at 100 mg/kg/day dosed through gavage route administered for 28 days post bacterial challenge measured 2 days after last dose; how it was run: as §1
[34] = test system: Mycobacterium avium complex sp.; experiment: Antimycobacterial activity against Mycobacterium avium complex N018 infected C57BL/6J mouse assessed as liver bacterial count at 100 mg/kg/day dosed through gavage route administered for 28 days post bacterial challenge measured 2 days after last dose; how it was run: as §1
[35] = test system: Mycobacterium avium complex sp.; experiment: Antimycobacterial activity against Mycobacterium avium complex N084 infected C57BL/6J mouse assessed as liver bacterial count at 100 mg/kg/day dosed through gavage route administered for 28 days post bacterial challenge measured 2 days after last dose; how it was run: as §1
[36] = test system: Mycobacterium avium complex sp.; experiment: Antimycobacterial activity against Mycobacterium avium complex N084 infected C57BL/6J mouse assessed as spleen bacterial count at 100 mg/kg/day dosed through gavage route administered for 28 days post bacterial challenge measured 2 days after last dose; how it was run: as §1

`CC[C@H]1OC(=O)[C@H](C)[C@@H](O[C@H]2C[C@@](C)(OC)[C@@H](O)[C@H](C)O2)[C@H](C)[C@@H](O[C@@H]2O[C@H](C)C[C@H](N(C)C)[C@H]2O)[C@](C)(OC)C[C@@H](C)C(=O)[C@H](C)[C@@H](O)[C@]1(C)O` [CLARITHROMYCIN] gave a log10cfu [1] of 5.03, a log10cfu [2] of 2.18 and a log10cfu [3] of 4.06. The MIC (Mycobacterium avium [4]) was 2 µg/mL (≈ 2.67 µM), the MIC [5] was 0.5 µg/mL (≈ 0.668 µM) and the MIC [6] was 2 µg/mL (≈ 2.67 µM). For the same compound, the MIC [7] was 0.5 µg/mL (≈ 0.668 µM), the MIC [8] was 0.5 µg/mL (≈ 0.668 µM) and the MIC90 [9] was 64 µg/mL (≈ 85.6 µM). For the same compound, the log10cfu (Mycobacterium avium [10]) was 7.1, the log10cfu (Mycobacterium avium [11]) was 8.12 and the log10cfu (Mycobacterium avium [12]) was 7.1. For the same compound, the log10cfu [13] was 3.17, the log10cfu [14] was 3.2 and the log10cfu [15] was 3.16. The log10cfu [16] was 3.94, the log10cfu [17] was 5.91 and the log10cfu [18] was 5.36. For the same compound, the log10cfu [19] was 5.28, the log10cfu [20] was 4.58 and the log10cfu [21] was 4.3.

With `COc1c(N2CCNC(C)C2)c(F)cc2c(=O)c(C(=O)O)cn(C3CC3)c12` (configuration not stated) [GATIFLOXACIN] the log10cfu [22] was 6.75, the log10cfu [23] was 8.14 and the MIC (Mycobacterium avium [4]) was 2 µg/mL (≈ 5.33 µM). The MIC [5] was 1 µg/mL (≈ 2.66 µM), the MIC [6] was 0.5 µg/mL (≈ 1.33 µM) and the MIC [7] was 1 µg/mL (≈ 2.66 µM). For the same compound, the MIC [8] was 1 µg/mL (≈ 2.66 µM), the MIC90 [9] was 4 µg/mL (≈ 10.7 µM) and the log10cfu (Mycobacterium avium [24]) was 8.9. The log10cfu (Mycobacterium avium [25]) was 9.91, the log10cfu (Mycobacterium avium [26]) was 9.18 and the log10cfu [27] was 5.32. It also gave a log10cfu [28] of 5.15, a log10cfu [29] of 4.41 and a log10cfu [30] of 5.48. The log10cfu [31] was 6.6, the log10cfu [32] was 6.81 and the log10cfu [33] was 5.96. The log10cfu [34] was 7.21, the log10cfu [35] was 8 and the log10cfu [36] was 7.6.
